From PMC3609526 (Diabetes Care, 2013)

Assay: Euglycemic clamp study: pharmacodynamics by glucose infusion rate
Format: in vivo, human (type 1 diabetic patients)
Conditions: for GIR tmax50 (time to reach 50% of maximum GIR) / GIR tmax (time to reach maximum GIR): euglycemic clamp, 12 patients, mean ± SD
Method in brief: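 Crossover design with a 5–21 d washout, in fasting C-peptide-negative patients. During a 3–7 h run-in, IV human insulin/glucose held plasma glucose at 5.5 ± 1.1 mmol/L, with insulin tapered off over the last hour. At time 0, a fast-acting insulin analogue was injected into abdominal s.c. fat. Variable 10% glucose then ran for 8 h. Arterialized venous glucose (arm warmed at 55°C) was measured every 5–10 min in duplicate, and GIR AUC was calculated.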

[1] = 9 × 2 IU dispersed s.c. boluses

Substance: insulin aspart
- GIR tmax50 (time to reach 50% of maximum GIR) (1 × 18 IU single s.c. bolus): 49 ± 16 min
- GIR tmax (time to reach maximum GIR) (1 × 18 IU single s.c. bolus): 127 ± 93 min
- GIR tmax50 (time to reach 50% of maximum GIR) [1]: 38 ± 9 min
- GIR tmax (time to reach maximum GIR) [1]: 68 ± 33 min
- shortening of time to reach maximum GIR (9 × 2 IU vs. 1 × 18 IU): ~50%
